High-throughput results: PubChem, several laboratories
Hits are enriched below; roughly 5.4% of the tested compounds scored in any of these assays.
E coli WT exp: blocks growth of wild type E. coli BW25113 | OD600 absorbance | growth inhibition, % at 100 µM | hit rate 0.15% among 98,000 | AID 710;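 active means growth inhibition above about 50% at one test dose, limit read from the data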;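 further: growth measured after 20 h incubation at 37 °C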
PostGolgi ctrl: inhibits growth of the yeast control strain; inhibition, % at 10 µM; efflux-deficient yeast background strain, growth absorbance A615, 16 h; AID 738; hit rate 5% among 98,000
HePTP inh: inhibitors of human HePTP phosphatase | recombinant HePTP phosphatase activity, OD absorbance | inhibition, % at 20 µM | hit rate 0.64% among 110,000 | AID 521; in the data active means inhibition above about 50%
Target sequence (P35236 whole entry, looked up): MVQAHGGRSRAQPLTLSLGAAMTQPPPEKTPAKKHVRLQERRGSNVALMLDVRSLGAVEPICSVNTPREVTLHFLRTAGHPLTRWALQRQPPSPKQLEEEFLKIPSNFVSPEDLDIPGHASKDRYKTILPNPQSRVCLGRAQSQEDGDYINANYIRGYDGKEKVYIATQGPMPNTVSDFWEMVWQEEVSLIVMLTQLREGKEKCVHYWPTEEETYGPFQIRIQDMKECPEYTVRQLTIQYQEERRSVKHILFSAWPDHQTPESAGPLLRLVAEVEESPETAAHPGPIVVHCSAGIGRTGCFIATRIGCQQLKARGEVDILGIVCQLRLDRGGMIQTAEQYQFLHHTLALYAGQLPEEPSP
PostGolgi yeast: growth inhibition of a yeast mutant, post-Golgi transport screen; inhibition, % at 10 µM; hit rate 0.9% among 98,000; post-Golgi transport phenotypic cell assay;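 further: yeast cells grown in 1536-well plates; yeast grown about 18 h at 30C before absorbance read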
tolC growth inh: E. coli tolC mutant growth inhibition. E. coli BW25113 tolC mutant growth, OD615. growth inhibition, % at 10 µM (by protocol). hit rate 2.2% among 65,000. AID 573;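 active means growth inhibition at or above a cutoff equal to the mean over every tested compound plus 3 SD, cut at about 60% in these data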;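 further: growth measured after 20 h incubation at 37 °C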
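test system = E. coli BW25113 ΔtolC::kan bacteria | medium = LB with kanamycin 50 µg/mL | signal = OD at 615 nm | schedule = 37 °C, 20 h exposure | evaluation = % inhibition of E. coli growth | compound dosing = one dose of 10 µM final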
PLAP activator: activators of human placental alkaline phosphatase; hit rate 1.2% among 96,000; AID 696; activation fold at 20 µM; purified PLAP enzyme, luminescent substrate read-out; active compounds read high; P05187; in the data active means activation fold above about 2
Numbers stand for hits; i = inactive; nt = not tested or not shown; ! = not confirmed by another sample. Unless noted, no stated cut-off is given here; in the data, active means inhibition above about 30%; inactive means the rest.

SMILES | E coli WT exp | PostGolgi ctrl | HePTP inh | PostGolgi yeast | tolC growth inh | PLAP activator
Cc1cc(C)cc(-n2c(C)cc(/C=N/NC(=O)CSc3ncccn3)c2C)c1 | i | i | nt | 41 | nt | i
CCNC(=S)NNC(=O)c1cc(-c2ccccc2)nc2ccccc12 | nt | nt | i | nt | nt | nt
Cc1[nH]c2ccccc2c1C(=O)CN1CCSCC1 | i | i | i | i | i | i
CCOC(=O)C1NN=C(C(=O)c2ccccc2)C1c1ccc(OC)cc1 (stereo unspecified) | nt | nt | 104 | nt | nt | nt
CCOc1ccc(N(CC(=O)Nc2ccc(F)c(F)c2)S(=O)(=O)c2c(C)noc2C)cc1 | i | i | i | i | i | i
CCN(CC(=O)NCCc1ccc(S(N)(=O)=O)cc1)Cc1nc2ccccc2c(=O)[nH]1 | i | i | i | i | i | nt
Cc1cc(C)n(-c2cc(N3CCOCC3)nc(-c3ccccc3)n2)n1 | i | 42 | i | i | i | i
Cc1ccc(N=Cc2cc(C)n(C3CCCC3)c2C)cc1 | i | i | nt | i | nt | i
Cc1cccc(Cl)c1OCCCCn1ccnc1 | i | i | i | i | i | i
COc1cccc(NC(=O)N2CCN(c3cccc(C)c3C)CC2)c1 | i | i | i | i | 72 | i
CCOC(=O)C1=C(C)N=c2s/c(=C\c3ccc(-c4ccccc4C(=O)O)o3)c(=O)n2C1c1cccc(OC)c1 (stereo unspecified) | nt | nt | i | nt | nt | nt
CCOc1ccccc1NC(=O)CN(c1ccc(C)cc1)S(=O)(=O)c1c(C)n[nH]c1C | i | i | i | i | i | 2.1
CC(C)(C)Nc1nc(NC(C)(C)C)nc(-n2ccnc2)n1 | i | 33 | i | i | i | i
c1csc(Cc2nn3c(-c4n[nH]c5c4CCC5)nnc3s2)c1 | i | i | i | i | i | 2.1
CCN(CC)c1ccc(C(=O)Nc2ccncc2)cc1 | nt | nt | i | nt | nt | nt
Cc1ccc(-c2cc(C(=O)Nc3cnn(C45CC6CC(CC(C6)C4)C5)c3)no2)cc1 | i | i | i | i | i | i
CCOc1cc(/C=C2\SC(=S)N(Nc3ccccc3)C2=O)ccc1O | i | 61 | i | i | nt | i
Cc1[nH]nc(SCC(=O)N2CCCCC2)c1[N+](=O)[O-] | i | i | nt | i | nt | i
Cc1ccc(NC(=O)C2CC(=O)N(c3ccc(C)cc3)C2)cc1 (stereo unspecified) | nt | nt | i | nt | nt | nt
O=C(O)CN1C(=O)SC(Nc2ccc(Cl)cc2)C1=O (stereo unspecified) | i | i | nt | i | nt | i
CCN1C(=S)SC(=O)C1=C1C=C(C)N(Cc2ccco2)C(C)=C1 | i | 38 | i | i | i | i
Cc1nnc(SCC(=O)Nc2ccc3c(c2)C(=O)c2ccccc2C3=O)s1 | nt | nt | i | nt | nt | nt
Cc1ccccc1C(=O)O/N=C/c1c(N2CCOCC2)n(C)c2ccccc12 | i | 40 | nt | 54 | nt | i
Cc1ccc(Nc2nc(CSc3nnnn3C)cs2)cc1 | i | i | i | i | i | i
COc1ccc(C2C(C#N)=C(N)Oc3n[nH]c(C)c32)cc1Cn1nnc2ccccc21 (stereo unspecified) | i | i | i | i | i | 2
SMILES | E coli WT exp | PostGolgi ctrl | HePTP inh | PostGolgi yeast | tolC growth inh | PLAP activator
N#Cc1nc(-c2cccc(Cl)c2)oc1NCc1cccnc1 | i | i | nt | i | nt | 2
COC(=O)CCC(=O)Nc1cccc2ccccc12 | i | 34 | nt | i | nt | i
Cc1cc(C)cc(-n2nnnc2SCC(=O)Nc2nc(-c3ccc(Cl)cc3)cs2)c1 | i | i | nt | i | nt | i
CN1CCC(=NNC(=O)CSCc2ccccc2)CC1 | i | 39 | nt | i | nt | i
CCOC(=O)c1ccc(N2C(=O)c3n[nH]c(C)c3C2c2ccccn2)cc1 (stereo unspecified) | i | i | i | i | i | 2.5
C/C(=N\N=C(/N)SC1CC(=O)N(c2ccccc2)C1=O)c1cccs1 (stereo unspecified) | i | i | nt | i | nt | i
COc1ccc(OCc2nn3c(-c4cccc(OC)c4)nnc3s2)cc1 | i | i | i | i | i | i
Cc1nn(-c2ccccc2)c2sc(C(=O)N(CC(=O)NC(C)(C)C)Cc3ccco3)cc12 | i | i | i | i | 75 | i
Cc1ccc(C(=O)N(C)c2ccccc2)cc1[N+](=O)[O-] | nt | nt | i | nt | nt | nt
COCCCNC(=O)C(C#N)c1nc2ccccc2nc1N1CCCC1 (stereo unspecified) | i | i | i | i | i | nt
CCOC(=O)C1=C(C)N=c2s/c(=C\c3cc(OC)ccc3OC)c(=O)n2C1c1ccc(OC)c(OC)c1 (stereo unspecified) | nt | nt | i | nt | nt | nt
COc1cccc(-c2csc(NC(C)=O)n2)c1 | i | i | i | i | i | i
